{
  "source": "paper PMC7383501",
  "about": "(Diabetes, Obesity & Metabolism, 2020)",
  "key": {"patients with T2D [1]": {"tested_on": "patients with T2D", "experiment": "Repeated-dose study: safety and tolerability", "format": "in vivo, human", "outline": "(§1)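 Adults aged 18–65 with T2D on stable metformin for ≥3 months, HbA1c 7–10%. Randomized 3:1 to s.c. test compound or placebo with no titration, in six cohorts of 12. Doses were 1, 2 or 4 mg weekly for 8 weeks, or 8, 12 or 16 mg monthly for 9 weeks; follow-up to week 13. Assessments covered AEs, vital signs, 12-lead ECG, clinical laboratory measures, immunogenicity and physical examination. Analysed in the safety set by treatment actually received.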"}, "[2]": {"tested_on": "anti-efpeglenatide antibodies", "experiment": "Single-dose study: immunogenicity, bridging ELISA", "format": "in vivo, human", "conditions": "serum, pre-dose, days 28 and 49, follow-up", "outline": "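First-in-patient dose escalation in eight cohorts of six T2D patients: single s.c. injection of 2–100 μg/kg test compound or placebo (5:1). Patients were 18–75 years, BMI 25–40 kg/m², HbA1c 6–10%, with a 14-day washout of glucose-lowering drugs before dosing. Immunogenicity was a secondary objective.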"}, "GLP‐1 receptor [3]": {"tested_on": "GLP‐1 receptor", "conditions": "in vitro; compared with other GLP‐1RAs; cited from earlier work"}, "patients with T2D [4]": {"tested_on": "patients with T2D", "experiment": "Repeated-dose study: pharmacodynamics/efficacy", "format": "in vivo, human", "outline": "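Multiple-ascending-dose trial in adults with T2D on stable metformin: s.c. doses weekly (1, 2, 4 mg; 8 weeks) or monthly (8, 12, 16 mg; 9 weeks), placebo 3:1, no titration. Primary endpoint was HbA1c change from baseline to […]. Full analysis set by randomized treatment. LS means came from ANCOVA with cohort as main effect and baseline as covariate. Each dose was tested against placebo within its regimen, two-sided at 5%, unadjusted.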"}, "patients with T2D [5]": {"tested_on": "patients with T2D", "experiment": "Single-dose study: pharmacodynamics", "format": "in vivo, human", "conditions": "single dose 2–8 μg/kg", "outline": "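Pharmacodynamics were assessed from 24-hour glucose profiles, including fasting and postprandial plasma glucose, reported as absolute change from baseline. The PD set comprised all treated patients.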"}, "[6]": {"experiment": "Repeated-dose study: serum pharmacokinetics of efpeglenatide", "format": "in vivo, human", "conditions": "mean (SD); for Accumulation ratio: AUC0–τ last dose / AUC0–τ first dose; for PTR (peak‐to‐trough ratio): Cmax/Cmin", "outline": "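T2D patients on metformin received s.c. doses weekly (168 h interval, eight injections) or monthly (672 h interval, three injections). PK set, grouped by the most recent treatment received. Accumulation ratio was AUC0–τ of the last dose over AUC0–τ of the first dose. Peak-to-trough ratio was Cmax/Cmin. t1/2 was the terminal elimination half-life.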"}, "[7]": {"experiment": "Single-dose study: serum pharmacokinetics of efpeglenatide", "format": "in vivo, human", "conditions": "T2D patients, serum ELISA; for tmax: median (min–max)", "outline": "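Single s.c. dose (2–100 μg/kg) in T2D patients. Serum concentration–time data were used to derive tmax, terminal t1/2, observed Cmax, AUC(0–last) and AUC(0–inf). Values are geometric mean (%CV of arithmetic mean); tmax is median (min, max). Dose proportionality was explored on log-transformed Cmax and AUC. The PK set comprised dosed patients with sufficient concentration data.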"}, "GLP‐1 receptor [8]": {"tested_on": "GLP‐1 receptor", "conditions": "in vitro; compared with other GLP‐1RAs; cited from earlier work", "remark": "listed apart in the source"}, "patients with T2D [9]": {"tested_on": "patients with T2D", "experiment": "Single-dose study: safety and tolerability", "format": "in vivo, human", "outline": "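Single ascending s.c. doses of 2–100 μg/kg or placebo (5:1) were given to T2D patients after a 14-day washout of glucose-lowering drugs. Safety assessments covered AE recording, vital signs, 12-lead ECG, clinical laboratory measures and physical examination. The safety set included all patients receiving any study drug.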"}, "[10]": {"tested_on": "anti-efpeglenatide antibodies", "experiment": "Repeated-dose study: immunogenicity, bridging ELISA", "format": "in vivo, human", "conditions": "the four patients with antibodies at baseline", "outline": "as §1"}, "[11]": {"conditions": "single s.c. dose 2 μg/kg, geometric mean (%CV)"}, "[12]": {"conditions": "single s.c. dose 4 μg/kg, geometric mean (%CV)"}, "[13]": {"conditions": "single s.c. dose 8 μg/kg, geometric mean (%CV)"}, "[14]": {"conditions": "single s.c. dose 14 μg/kg, geometric mean (%CV)"}, "[15]": {"conditions": "single s.c. dose 20 μg/kg, geometric mean (%CV)"}, "[16]": {"conditions": "single s.c. dose 40 μg/kg, geometric mean (%CV)"}, "[17]": {"conditions": "single s.c. dose 60 μg/kg, geometric mean (%CV)"}, "[18]": {"conditions": "single s.c. dose 100 μg/kg, geometric mean (%CV)"}},
  "data": [
    {"substance": "efpeglenatide", "values": [
      {"measurement": "dose-escalation stopping criteria", "setting": "patients with T2D [1]; 16 mg once monthly cohort, more than three patients with moderate vomiting", "result": "reached the predefined stopping criteria for dose escalation"},
      {"measurement": "pancreatic injury", "setting": "patients with T2D [1]; any patient receiving efpeglenatide, repeated-dose study", "result": "no cases of pancreatic injury"},
      {"measurement": "haematological, serum chemistry or urine analysis variables", "setting": "patients with T2D [1]; any treatment group, repeated-dose study", "result": "no significant change from baseline"},
      {"measurement": "development of anti‐efpeglenatide antibodies", "setting": "[2]", "result": "No patient"},
      {"measurement": "dissociation from the GLP‐1 receptor", "setting": "GLP‐1 receptor [3]", "result": "faster dissociation"},
      {"measurement": "LS mean change in HbA1c compared with placebo", "setting": "patients with T2D [4]; 8 mg once monthly, day 57, P = 0.006", "result": "statistically significant LS mean decreases"},
      {"measurement": "LS mean change in HbA1c compared with placebo", "setting": "patients with T2D [4]; 12 mg once monthly, day 57, P = 0.015", "result": "statistically significant LS mean decreases"},
      {"measurement": "LS mean change in HbA1c compared with placebo", "setting": "patients with T2D [4]; 16 mg once monthly, day 57", "result": "not statistically significant"},
      {"measurement": "LS mean change in HbA1c compared with placebo", "setting": "patients with T2D [4]; all once‐monthly dose groups (8, 12, 16 mg), day 29, P ≤0.047 for all, ANCOVA", "result": "significant decreases"},
      {"measurement": "LS mean change in HbA1c compared with placebo", "setting": "patients with T2D [4]; each once‐weekly dose group (1, 2, 4 mg), day 29, P ≤0.003 for all, ANCOVA", "result": "Significant decreases"},
      {"measurement": "LS mean change in HbA1c compared with placebo", "setting": "patients with T2D [4]; each once‐weekly dose group (1, 2, 4 mg), day 57, P ≤0.021 for all, ANCOVA", "result": "Significant decreases"},
      {"measurement": "changes in PPG", "setting": "patients with T2D [5]", "result": "No notable changes"},
      {"measurement": "reductions in FPG from baseline over 2 weeks", "setting": "patients with T2D [5]; compared with the higher doses, data not shown", "result": "smaller than those observed for the higher doses"},
      {"measurement": "Accumulation ratio", "setting": "[6]; 1 mg once weekly s.c., τ 168 h", "result": "3.49 (2.16)"},
      {"measurement": "PTR (peak‐to‐trough ratio)", "setting": "[6]; 1 mg once weekly s.c.", "result": "1.40 (0.49)"},
      {"measurement": "Accumulation ratio", "setting": "[6]; 2 mg once weekly s.c., τ 168 h", "result": "3.51 (0.68)"},
      {"measurement": "PTR (peak‐to‐trough ratio)", "setting": "[6]; 2 mg once weekly s.c.", "result": "1.42 (0.21)"},
      {"measurement": "Accumulation ratio", "setting": "[6]; 4 mg once weekly s.c., τ 168 h", "result": "3.71 (1.87)"},
      {"measurement": "PTR (peak‐to‐trough ratio)", "setting": "[6]; 4 mg once weekly s.c.", "result": "1.32 (0.12)"},
      {"measurement": "Accumulation ratio", "setting": "[6]; 8 mg once monthly s.c., τ 672 h", "result": "1.07 (0.10)"},
      {"measurement": "PTR (peak‐to‐trough ratio)", "setting": "[6]; 8 mg once monthly s.c.", "result": "10.35 (7.28)"},
      {"measurement": "PTR (peak‐to‐trough ratio)", "setting": "[6]; 12 mg once monthly s.c.", "result": "5.86 (1.10)"},
      {"measurement": "PTR (peak‐to‐trough ratio)", "setting": "[6]; 16 mg once monthly s.c.", "result": "12.94 (7.55)"},
      {"measurement": "AUC(0–last)", "setting": "[7]; [11]", "result": "2913 (19) ng h/mL"},
      {"measurement": "Cmax", "setting": "[7]; [11]", "result": "10.4 (11) ng/mL"},
      {"measurement": "tmax", "setting": "[7]; single s.c. dose 2 μg/kg", "result": "144.00 (72.06–216.76) h"},
      {"measurement": "AUC(0–inf)", "setting": "[7]; [12]", "result": "9060 (12) ng h/mL"},
      {"measurement": "AUC(0–last)", "setting": "[7]; [12]", "result": "7911 (12) ng h/mL"},
      {"measurement": "Cmax", "setting": "[7]; [12]", "result": "25.7 (16) ng/mL"},
      {"measurement": "t1/2", "setting": "[7]; [12]", "result": "144 (10) h"},
      {"measurement": "tmax", "setting": "[7]; single s.c. dose 4 μg/kg", "result": "72.06 (72.00–216.80) h"},
      {"measurement": "Cmax", "setting": "[7]; [13]", "result": "45.1 (5) ng/mL"},
      {"measurement": "t1/2", "setting": "[7]; [13]", "result": "147 (19) h"},
      {"measurement": "tmax", "setting": "[7]; single s.c. dose 8 μg/kg", "result": "72.06 (72.00–144.00) h"},
      {"measurement": "Cmax", "setting": "[7]; [14]", "result": "80.3 (28) ng/mL"},
      {"measurement": "t1/2", "setting": "[7]; [14]", "result": "135 (8) h"},
      {"measurement": "tmax", "setting": "[7]; single s.c. dose 14 μg/kg", "result": "144.00 (72.00–216.76) h"},
      {"measurement": "Cmax", "setting": "[7]; [15]", "result": "102 (6) ng/mL"},
      {"measurement": "t1/2", "setting": "[7]; [15]", "result": "147 (6) h"},
      {"measurement": "tmax", "setting": "[7]; single s.c. dose 20 μg/kg", "result": "144.00 (72.00–216.78) h"},
      {"measurement": "Cmax", "setting": "[7]; [16]", "result": "202 (14) ng/mL"},
      {"measurement": "t1/2", "setting": "[7]; [16]", "result": "141 (10) h"},
      {"measurement": "tmax", "setting": "[7]; single s.c. dose 40 μg/kg", "result": "144.00 (72.00–216.78) h"},
      {"measurement": "Cmax", "setting": "[7]; [17]", "result": "349 (13) ng/mL"},
      {"measurement": "t1/2", "setting": "[7]; [17]", "result": "154 (9) h"},
      {"measurement": "tmax", "setting": "[7]; single s.c. dose 60 μg/kg", "result": "72.00 (72.00–144.00) h"},
      {"measurement": "Cmax", "setting": "[7]; [18]", "result": "643 (12) ng/mL"},
      {"measurement": "t1/2", "setting": "[7]; [18]", "result": "180 (12) h"},
      {"measurement": "tmax", "setting": "[7]; single s.c. dose 100 μg/kg", "result": "72.00 (72.00–216.90) h"},
      {"measurement": "receptor internalization", "setting": "GLP‐1 receptor [8]", "result": "reduced receptor internalization"},
      {"measurement": "deaths or serious AEs", "setting": "patients with T2D [9]", "result": "no deaths or serious AEs"},
      {"measurement": "arrhythmia or ECG changes due to QTc prolongation or conduction disorders", "setting": "patients with T2D [9]; 12‐lead ECG", "result": "no signs of arrhythmia or ECG changes"},
      {"measurement": "hypoglycaemia or pancreatitis reported as AEs", "setting": "patients with T2D [9]; any treatment group", "result": "No incidences"},
      {"measurement": "treatment‐emergent or treatment‐induced antibodies", "setting": "[10]", "result": "none"}
    ]}
  ]
}
